We go through two compounds from ChEMBL document CHEMBL1914440, “Discovery of potent, selective, and orally bioavailable alkynylphenoxyacetic acid CRTH2 (DP2) receptor antagonists for the treatment of allergic inflammatory diseases” (J Med Chem, 2011).

The target in series [1] is T1, Prostaglandin D2 receptor 2 (Homo sapiens, UniProt Q9Y5Y4).
T1 sequence (Q9Y5Y4 whole entry): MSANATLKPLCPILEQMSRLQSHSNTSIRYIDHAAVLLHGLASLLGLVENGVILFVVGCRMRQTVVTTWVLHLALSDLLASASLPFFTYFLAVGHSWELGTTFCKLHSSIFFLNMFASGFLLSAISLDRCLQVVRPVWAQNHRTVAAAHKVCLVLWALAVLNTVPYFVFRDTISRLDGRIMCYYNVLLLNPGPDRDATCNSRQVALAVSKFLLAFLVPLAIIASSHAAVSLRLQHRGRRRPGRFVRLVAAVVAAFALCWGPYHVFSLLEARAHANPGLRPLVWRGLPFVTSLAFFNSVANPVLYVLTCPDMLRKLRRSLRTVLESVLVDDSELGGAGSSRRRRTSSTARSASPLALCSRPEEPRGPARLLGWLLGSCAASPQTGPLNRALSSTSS
Description: Displacement of [3H]PGD2 from human CRTH2 expressed in chinese hamster CHO cells by liquid scintillation counting. Format: cell-based. The method in brief:
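Scintillation proximity competition assay: 2–5 μg human CRTH2 cell membranes, 1.5 nM [3H]PGD2, WGA-SPA beads, 10 mM HEPES/KOH pH 7.4, 10 mM MnCl2, protease inhibitors, 1% DMSO; 90 min, room temperature, shaking. Nonspecific binding defined with 1 μM PGD2. Ki by Cheng–Prusoff, mean of ≥3 independent dose–response experiments.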
Background: Loss of bound radioactivity is the signal in a displacement assay; it reports binding, not function.

Series [2] is described as follows: Percentage unbound in human plasma. Format: ADME, cell-free.
A short description of series [3]: Percentage unbound in rat plasma. Format: ADME, cell-free.
Series [4] in a line: Percentage unbound in mouse plasma. It counts as ADME, cell-free.
Series [5] in a line: Intrinsic clearance in human liver microsomes assessed per mg of protein at 1 uM by LC/MS/MS analysis. Format: ADME, Microsome.
Series [6] can be described thus: Intrinsic clearance in rat liver microsomes assessed per mg of protein at 1 uM by LC/MS/MS analysis. It counts as ADME, Microsome. On the technique in general: Liver microsomes are vesicles of endoplasmic reticulum, rich in cytochrome P450 enzymes.
Series [7] is described as follows: Apparent permeability across human Caco2 cells at 1 uM after 2 hrs by LC/MS/MS analysis. Format: ADME, cell-based. Particulars: Caco-2. A general note: Caco-2 cells form a polarised layer with tight junctions and transporters.
Series [8] can be described thus: Clearance in BALB/c mouse at 5 mg/kg, po by LC/MS/MS analysis. Format: ADME, organism-based. Further details: dose 5 mg/kg, route oral. To be noted: in vivo.
A short description of series [9]: Thermodynamic solubility of the compound in 50 mM phosphate buffered saline at pH 7.4. To be noted: read-out: Therm_solubility. It counts as physicochemical. The method in brief:
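Thermodynamic solubility measured in 50 mM PBS at pH 7.4.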

A short description of series [10]: Half life in Sprague-Dawley rat at 1 mg/kg, iv and 5 mg/kg, po by LC/MS/MS analysis. Particulars: in vivo. Format: ADME, organism-based.
A short description of series [11]: Half life in BALB/c mouse at 1 mg/kg, iv and 5 mg/kg, po by LC/MS/MS analysis. It counts as ADME, organism-based. To be noted: in vivo.
Series [12] is described as follows: Lipophilicity, log D of the compound at pH 7.4. It counts as physicochemical. Particulars: buffer.
Series [13] in a line: Thermodynamic solubility of the compound in aqueous solution at pH 7.4. It counts as physicochemical. To be noted: read-out: Therm_solubility.

Values after ≈ are worked out from the molar mass of the structure shown.

A word on the Ki: it is the equilibrium dissociation constant of an inhibitor or competing ligand from its target. A word on the fraction unbound: it is free concentration divided by total concentration. Read a high fraction unbound as weak binding. In general, microsomal CLint refers to the rate of metabolic loss divided by the concentration. High values mean rapid turnover, low ones slow turnover. In general, Papp refers to the rate of passage across a membrane or cell layer, normalised by area and donor concentration. One may read the CL/F as clearance divided by bioavailability, as obtained after extravascular dosing. The term half-life denotes the time needed for the level to fall by half in the phase considered. Low values mean rapid decline, high ones slow decline. A word on the logD: it is the decadic logarithm of the distribution of all forms, ionised or not, between an organic phase and buffer at a given pH. The low end stands for lower lipophilicity, the high end for higher lipophilicity.

`CCCS(=O)(=O)c1cccc(C#Cc2cc(Cl)ccc2OCC(=O)O)c1` came in with a Ki in series [1] of 9 nM. Moreover, the fraction unbound in series [2] turned out to be 0.008; in series [3], 0.01; in [4] it was 0.024. Besides, the microsomal CLint at 1 µM is 11 µL/min/mg in [5] and under 10 µL/min/mg in [6]. Also, the Papp at 2 h, 1 µM in series [7] was found to be 11.8 ×10⁻⁶ cm/s. For the same compound, the CL/F in [8] was 5 mL/min/kg. Further, the solubility thermodynamic in series [9] turned out to be 760 µg/mL (≈ 1930 µM). The half-life is 4.4 h in series [10] and 2.2 h in series [11].

As for `CN(C)S(=O)(=O)c1cncc(C#Cc2cc(Cl)ccc2OCC(=O)O)c1`, the affinity in series [1], expressed as Ki, was 37 nM. For the same compound, the figures for the fraction unbound in [2], in series [3] and in series [4] were 0.033, 0.057 and 0.034, respectively. The apparent permeability coefficient (Papp) at 2 h, 1 µM in [7] worked out at 1.8 ×10⁻⁶ cm/s. For the same compound, in [12], the logD was -1.4. In series [8], this compound had a CL/F of 13.3 mL/min/kg. In series [11], the half-life was 4.4 h. Moreover, in [13], the solubility thermodynamic stood at 193 µg/mL (≈ 489 µM).
